Here are results for one compound from ChEMBL document CHEMBL3526115, “Differences in the pharmacokinetics of 4-amino-3-chlorophenyl hydrogen sulfate, a metabolite of resatorvid, in rats and dogs” (Drug Metab Dispos, 2012).

One data set deals with Rattus norvegicus. The experiment in a line: Unbound renal clearance in Crj:CD(SD)IGS rat at 0.5 mg/kg, iv administered as bolus dose measured from 0 to 24 hrs by HPLC-based liquid scintillation counting analysis. Format: ADME, organism-based, Kidney. Further details: dose 0.5 mg/kg, route intravenous. The settings on record: in vivo. In short, it runs like this:
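Male Crj:CD(SD)IGS rats received [14C]M-III in saline as an IV bolus at 0.5 mg–2.6 MBq/kg. Urine was collected in metabolic cages over 0–24 h. M-III in urine was taken as total urinary 14C times the M-III fraction, measured by direct HPLC, 1-min fraction collection and scintillation counting. CLrenal = urinary M-III / AUC. Unbound CLrenal = CLrenal / free fraction, from in vivo ultrafiltration binding. n = 3.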

Data set [1] is described as follows: Elimination rate constant in Crj:CD(SD)IGS rat at 0.5 mg/kg, iv administered as bolus dose by HPLC-based liquid scintillation counting analysis. The settings on record: in vivo. The class given is ADME, organism-based. Further details: dose 0.5 mg/kg, route intravenous. Summed up: (§1)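 [14C]M-III in saline given as a single iv bolus at 0.5 mg/kg to male rats (tail-vein blood, 5 min–24 h) or male beagle dogs (cephalic-vein blood, 5 min–168 h). Heparinized plasma counted for radioactivity; M-III quantified by HPLC with fraction collection and liquid scintillation counting. C5 min read directly; terminal t1/2 by linear regression, kel = ln2/t1/2, Vd = dose/back-extrapolated C0, CLtot = dose/AUCinf. Mean ± S.D., n = 3.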

Data set [2] is described as follows: Drug uptake in Beagle dog plasma at 0.5 mg/kg, iv administered as bolus dose after 5 mins by HPLC-based liquid scintillation counting analysis. Further details: dose 0.5 mg/kg, route intravenous. The class given is ADME, organism-based, Canis lupus familiaris. In short, it runs like this:
as §1

Data set [3] can be described thus: In vitro plasma protein binding in dog at 5 ug/ml by ultrafiltration method. Format: ADME, cell-free, Canis lupus familiaris. The conditions noted are these: read-out: PPB (converted). Summed up: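 [14C]M-III in saline was added to rat or dog plasma at final 0.5, 5 and 50 µg/ml. Plasma was ultrafiltered by centrifugation at 1500g and 37°C for 10 min, and 14C was measured in plasma and filtrate. Mean ± S.D., n = 3.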

Data set [4] can be described thus: Drug excretion in Crj:CD(SD)IGS rat urine assessed as excretion ratio of [14C] at 0.5 mg/kg, iv administered as bolus dose measured from 0 to 24 hrs by HPLC-based liquid scintillation counting analysis. Format: ADME, organism-based. The settings on record: in vivo. Further details: dose 0.5 mg/kg, route intravenous. In short, it runs like this:
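Male rats in metabolic cages with urine/feces separator, or beagle dogs, after a 0.5 mg/kg iv bolus of [14C]M-III in saline. Radioactivity in urine and feces collected 0–24 h (rats) or 0–168 h (dogs) was counted and expressed as percent of dose. Mean ± S.D., n = 3.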

Data set [5] in a line: Total body clearance in Crj:CD(SD)IGS rat at 0.125 mg/hr, iv administered as continuous infusion by HPLC based liquid scintillation counting analysis in presence of 62 mg/hr/kg probenecid. Format: ADME, organism-based. The settings on record: in vivo, with probenecid 62 mg/hr/kg. Summed up:
(§2)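 Rats received a continuous iv infusion of [14C]M-III at 0.125 mg/rat/h, with probenecid co-infused at 16, 31 or 62 mg/h/kg or vehicle alone, for 5 h. Arterial plasma was sampled during infusion. CLtot = infusion rate / steady-state plasma M-III (120–180 min). Unbound fraction was measured by ultrafiltration of 5-h plasma (10,000 MWCO, 1500g, 37°C, 10 min). CLint = CLtot / unbound ratio.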

Data set [6] can be described thus: In vivo plasma protein binding in Crj:CD(SD)IGS rat at 0.125 mg/hr, iv administered as continuous infusion by ultrafiltration method in presence of 31 mg/hr/kg probenecid. Format: ADME, organism-based. The settings on record: with probenecid 31 mg/hr/kg, read-out: PPB (converted). Summed up:
as §2

The nature of data set [7]: In vivo plasma protein binding in Crj:CD(SD)IGS rat at 0.125 mg/hr, iv administered as continuous infusion by ultrafiltration method in presence of 62 mg/hr/kg probenecid. The class given is ADME, organism-based. The conditions noted are these: with probenecid 62 mg/hr/kg, read-out: PPB (converted). In short, it runs like this:
as §2

The nature of data set [8]: Unbound fraction in Crj:CD(SD)IGS rat plasma at 0.125 mg/hr, iv administered as continuous infusion by ultrafiltration method in presence of 31 mg/hr/kg probenecid. The class given is ADME, organism-based. The conditions noted are these: with probenecid 31 mg/hr/kg. In short, it runs like this: as §2

`N[14c]1[14cH][14cH][14c](OS(=O)(=O)O)[14cH][14c]1Cl` had a CL free in the data set with Rattus norvegicus of 96.3 mL/min/kg. The same compound had a k el in data set [1] of 5.11e-05 s⁻¹. For the same compound, in [2], the concentration at 5 min was found to be 4690 ng/mL. In data set [3], the fraction unbound at 5 ug/ml was 0.087. Moreover, the Drug excretion in data set [4] is 84.7%. Moreover, the clearance in data set [5] is 1.83 mL/min/kg. The results for the fraction unbound in data set [6], in data set [7] and in data set [8] were 0.197, 0.184 and 0.197, respectively.

As a reminder, the clearance is the rate of elimination divided by the concentration.
